Shown are actives, neighbours in structure and some others; about 2.4% of the full set was active somewhere.
NPY-Y1 PAM-ag: NPY-Y1 receptor potentiators or agonists, primary screen, cell-based; 220,000 tested, 0.37% active; activation, % at 3.6 µM; NPY-Y1 expressing cells, potentiator/agonist activation; in the data active = activation above about 33%, passing the limit was not always enough;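 note: cells stimulated with NPY at EC10 then isoproterenol at EC100; 0% = low agonist plus stimulus and 100% = saturating agonist plus stimulus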
S1P4 antag: S1P4 receptor antagonists, primary screen, cell-based | Sphingosine 1-phosphate receptor 4 (Homo sapiens), O95977 | S1P4-expressing cells, antagonist mode, reporter read-out | inhibition, % at 4.98 µM | 220,000 tested, 0.26% active; in the data active = inhibition above about 29%;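 note: 0% = wells stimulated with agonist and 100% = vehicle wells without agonist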
NPY-Y2 antag: NPY-Y2 receptor antagonists, primary screen, cell-based; Neuropeptide Y receptor type 2 (Homo sapiens), P49146; NPY-Y2 expressing cells, antagonist mode; inhibition, % at 2.7 µM; 140,000 tested, 0.99% active; AID 793, 2007; in the data active = inhibition above about 17%;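 note: 0% = vehicle with agonist challenge and 100% = reference antagonist with challenge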
Target sequence (P49146 whole entry, looked up): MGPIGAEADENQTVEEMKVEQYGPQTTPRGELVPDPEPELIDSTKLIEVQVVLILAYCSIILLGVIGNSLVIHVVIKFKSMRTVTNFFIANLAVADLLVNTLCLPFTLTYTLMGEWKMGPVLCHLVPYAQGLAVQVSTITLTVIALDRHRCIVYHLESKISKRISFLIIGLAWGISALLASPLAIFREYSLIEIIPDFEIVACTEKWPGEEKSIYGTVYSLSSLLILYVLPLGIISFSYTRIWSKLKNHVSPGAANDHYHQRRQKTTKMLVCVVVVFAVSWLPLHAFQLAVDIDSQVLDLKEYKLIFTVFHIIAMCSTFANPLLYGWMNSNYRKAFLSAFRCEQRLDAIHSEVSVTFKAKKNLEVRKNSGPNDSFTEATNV
NPY2 pot ag: NPY-Y2 potentiators or agonists, primary screen, cell-based. activation, % at 3.6 µM. cells expressing NPY-Y2, potentiator/agonist read-out. 220,000 tested, 0.45% active. AID 1359, 2008; in the data active = activation above about 27%;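 note: cells stimulated with NPY near EC25 plus isoproterenol at EC100; 0% = vehicle plus submaximal agonist and 100% = vehicle plus saturating agonist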
NPY-Y1 antag: NPY-Y1 receptor antagonists, primary screen, cell-based | Neuropeptide Y receptor type 1 (Homo sapiens), P25929 | HEK293-CNG Y1 cells, membrane potential fluorescence; NPY at EC95, then isoproterenol | inhibition, % at 3.6 µM | 200,000 tested, 1% active;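 active = inhibition above the campaign mean inhibition of all tested compounds plus 3 SD, cut at about 20% in these data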;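 note: 0% = DMSO wells given NPY plus isoproterenol and 100% = isoproterenol alone without NPY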
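Assay system: HEK293 Y1/CNG channel cell line; Doses: single compound dose of 3.6 µM, 0.4% DMSO; Timing: dye 3 h, compound 60 min room temperature, stimulation 45 min; Technique: Membrane-potential fluorescent dye readout; Measure: % inhibition of NPY effect.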
S1P4 ag: S1P4 receptor agonists, primary screen, cell-based. AID 1509, 2009. activation, % at 4.98 µM. S1P4-expressing cell line, agonist reporter assay. 220,000 tested, 0.35% active; in the data active = activation above about 11%;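 note: 0% = DMSO vehicle and 100% = reference agonist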
NPY-Y2 pot conf: NPY-Y2 potentiators or agonists, confirmation, cell-based. shares compounds with NPY2 pot ag. cell-based NPY-Y2 potentiator/agonist assay. activation, % at 3.6 µM. 450 tested, 20% active. AID 1539, 2009; in the data active = activation above about 33%
NPY-Y1 counter: NPY-Y1 potentiators or agonists, counter-screen for NPY-Y2 potentiator project, cell-based, fluorescence. shares compounds with NPY2 pot ag. Y1 HEK293-CNG cells, membrane potential fluorescence. activation, % at 3.6 µM. 450 tested, 20% active; in the data active = activation above about 45%;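 note: cells stimulated with submaximal NPY then isoproterenol with phosphodiesterase inhibitor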
NPY-Y1 agonist 2: NPY-Y1 direct agonists, selectivity assay for NPY-Y2 potentiator project, cell-based, fluorescence. shares compounds with NPY2 pot ag. HEK293 Y1-CNGC, membrane potential fluorescence, agonism. activation, % at 3.6 µM. 450 tested, 37% active. AID 1702, 2009;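 active = activation above the mean of DMSO-only control wells plus 3 SD, cut at about 18% in these data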;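 note: cells stimulated with 1 µM isoproterenol plus the PDE inhibitor Ro 20-1724; 0% = isoproterenol with DMSO and no NPY and 100% = 40 nM NPY; Y1 agonists lower the membrane potential dye signal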
CNGC inh: CNGC cAMP sensor activity inhibitors, counter-screen for NPY-Y2 potentiator project, cell-based, HEK293-CNG parental, membrane potential fluorescence | shares compounds with NPY2 pot ag | isoproterenol cAMP | inhibition, % at 3.6 µM | 450 tested, 32% active;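 active = inhibition above the control-well mean plus 3 SD of those wells, cut at about 22% in these data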;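 note: 0% = DMSO with isoproterenol and 100% = DMSO without isoproterenol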
Y2 agonist ctr: NPY-Y2 direct agonists, counter-screen for NPY-Y2 potentiator project, cell-based, fluorescence; AID 1710, 2009; activation, % at 3.6 µM; shares compounds with NPY2 pot ag; 450 tested, 56% active; HEK293 Y2/CNGC cells, membrane potential fluorescence, agonist mode;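 active = activation above the mean of solvent-only control wells plus 3 SD, cut at about 10% in these data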;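 note: cells stimulated by isoproterenol with no NPY added so direct agonism is tested; 0% = DMSO with isoproterenol alone and 100% = NPY at EC100 plus isoproterenol; agonism lowers probe fluorescence through less cAMP and CNG channel opening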
An asterisk follows results filed as active; / = not tested or not shown.

SMILES | NPY-Y1 PAM-ag | S1P4 antag | NPY-Y2 antag | NPY2 pot ag | NPY-Y1 antag | S1P4 ag | NPY-Y2 pot conf | NPY-Y1 counter | NPY-Y1 agonist 2 | CNGC inh | Y2 agonist ctr
COc1ccc2cc(-c3cc(C(=O)OCC(=O)NC4CCS(=O)(=O)C4)c4ccccc4n3)ccc2c1 (configuration not stated) | -9.1 | 1.8 | -0.3 | -7.4 | -1.2 | -1.3 | / | / | / | / | /
CCn1c2ccccc2c2cc(NC(=O)N3CCOCC3)ccc21 | -4.3 | -12.1 | -1.6 | 15.1 | 1.8 | 1.6 | / | / | / | / | /
O=Cc1cc(N=Nc2ccccc2Cl)ccc1O | 33.4 | 3.0 | / | 33.7* | -15.1 | 0.3 | 42.0* | 51.2* | 24.7* | 24.9* | 38.6*
CC(C)(C)n1nnnc1CN(Cc1cccnc1)Cc1ccccc1Cl | -12.6 | 7.3 | 4.6 | -2.5 | 6.4 | 0.9 | / | / | / | / | /
C/C(N)=C(/C#N)C(=O)CSc1cc(C)c2ccccc2n1 | -6.4 | -19.1 | / | -9.2 | 11.7 | -0.2 | / | / | / | / | /
O=C(N/N=C/c1ccc(Cl)c([N+](=O)[O-])c1)c1cc(-c2ccc3c4c(cccc24)CC3)n[nH]1 | 35.7 | -0.1 | / | 44.7* | / | 1.6 | 14.6 | 25.2 | 18.3* | 12.0 | 23.5*
O=C(CCN1C(=O)C2CCCCC2C1=O)Nc1nc(-c2ccccc2)cs1 (configuration not stated) | -2.5 | -2.4 | / | -11.3 | / | 1.0 | / | / | / | / | /
Cc1ccc(NC(=O)c2cc(S(=O)(=O)Nc3ccc(C)cc3)cs2)cc1 | 49.8 | -18.6 | -4.5 | 43.2* | -13.1 | 0.2 | 37.4* | 47.3* | 35.3* | 41.5* | 20.8*
Cn1c(-c2ccc(F)cc2)cnc1NCc1cc2c(cc1[N+](=O)[O-])OCO2 | 0.4 | -22.0 | 6.4 | 8.8 | 7.0 | -1.2 | / | / | / | / | /
COc1ccc(-n2cc(CNCC3CCOCC3)c(-c3cccc(F)c3)n2)cc1 | -19.2 | -3.6 | / | -5.0 | 8.5 | -2.1 | / | / | / | / | /
CCC(C)N(C)C1CCN(C(=S)Nc2cccc(SC)c2)CC1 (configuration not stated) | 2.3 | -0.1 | / | -7.1 | -2.4 | -0.1 | / | / | / | / | /
COCCNC(=O)[C@H](CSCc1ccccc1)N1Cc2ccccc2C1=O | 4.0 | -1.6 | / | 102.2* | / | -0.6 | 0.3 | 3.4 | 3.0 | -0.8 | 4.7
O=C(c1sc2cc([N+](=O)[O-])ccc2c1Cl)N1CCOCC1 | 13.3 | 4.4 | 0.7 | 11.0 | -3.5 | 1.1 | / | / | / | / | /
COC(=O)CSc1nnc(-c2ccc(OC)cc2OC)o1 | 5.2 | -3.0 | 0.4 | 49.9* | -5.1 | -0.4 | 36.1* | 61.4* | 36.1* | 49.1* | 24.8*
Nc1nc(Nc2ccc(Cl)cc2)nc2ccccc12 | 36.5 | 12.7 | -1.0 | 51.1* | -5.9 | -3.1 | 55.5* | 65.0* | 41.3* | 50.4* | 42.4*
CCC(C)N(C)C1CCN(C(=S)Nc2cccc(OC)c2)CC1 (configuration not stated) | 0.3 | -3.5 | / | 81.7* | -2.1 | 1.0 | -2.6 | 3.4 | -4.0 | 2.5 | 8.1

High-throughput results from PubChem BioAssay.
